Drawing on ChEMBL document CHEMBL2086379, “Novel pyrimidopyrimidine derivatives for inhibition of cellular proliferation and motility induced by h-prune in breast cancer” (Eur J Med Chem, 2012), this text covers inhibition, IC50 and Activity for 2 compounds.

The species named for experiment [1] is Homo sapiens. Put plainly: Inhibition of cell motility in human MDA-MB-231T cells expressing human-prune at 8 uM by 2D cell migration assay. The class given is functional, cell-based.
Experiment [2] deals with T1, Exopolyphosphatase PRUNE1 (Homo sapiens, UniProt Q86TP1).
T1 sequence (Q86TP1 whole entry): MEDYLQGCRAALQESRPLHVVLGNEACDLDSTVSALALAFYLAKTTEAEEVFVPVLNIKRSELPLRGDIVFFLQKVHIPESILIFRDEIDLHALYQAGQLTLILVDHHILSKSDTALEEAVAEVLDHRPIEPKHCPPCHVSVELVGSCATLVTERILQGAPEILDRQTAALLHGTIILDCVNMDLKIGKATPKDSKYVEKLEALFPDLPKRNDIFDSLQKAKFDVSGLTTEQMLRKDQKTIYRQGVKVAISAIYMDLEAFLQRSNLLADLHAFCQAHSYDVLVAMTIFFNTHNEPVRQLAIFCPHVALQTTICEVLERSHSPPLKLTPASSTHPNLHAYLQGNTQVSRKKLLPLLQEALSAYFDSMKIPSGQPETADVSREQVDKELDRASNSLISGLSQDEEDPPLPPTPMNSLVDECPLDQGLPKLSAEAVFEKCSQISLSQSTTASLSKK
Put plainly: Inhibition of purified human prune assessed as reduction of cAMP-phosphodiesterase activity by SPA.

The target of experiment [3] is T2, Exopolyphosphatase PRUNE1 (Homo sapiens) (UniProt Q86TP1).
T2 sequence (whole entry): T1 sequence (Q86TP1 whole entry)
Kind of experiment: Inhibition of human prune expressed in human MDA-435-c100 cells at 1 uM assessed as reduction of cAMP-phosphodiesterase activity using whole cell protein extracts by SPA. In kind it is cell-based.

For experiment [4], the species on record is Homo sapiens. Put plainly: Inhibition of cell proliferation of human MDA-MB-231T cells expressing human-prune assessed as cell index levels at 50 uM measured 5 hrs post dose by xCelligence system based real time cell analysis method. In kind it is functional. Put shortly:
(§1)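 Compound or DMSO added once when cell index reached 1.0–1.2 (50–60% confluence). CI read every 5 min for up to 54–56 h at 37 °C, 5% CO2, normalised to time of addition. Compounds at 50 µM (dose-response runs also 100 µM). Two independent experiments; Student's t test.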

The nature of experiment [5]: Inhibition of cell proliferation of human MDA-MB-231T cells expressing human-prune assessed as cell index levels at 50 uM measured 24 hrs post dose by xCelligence system based real time cell analysis method (reference value: 1.777 cell index). In kind it is functional. The method, boiled down:
as §1

Experiment [6] concerns the target T1, Exopolyphosphatase PRUNE1. Put plainly: Inhibition of human prune assessed as reduction of cAMP-phosphodiesterase activity.
The species named for experiment [7] is Homo sapiens. Put plainly: Inhibition of cell proliferation of human MDA-MB-231T cells expressing human-prune assessed as cell index levels at 50 uM measured 9 to 54 hrs post dose by xCelligence system based real time cell analysis method. In kind it is functional. The method, boiled down:
as §1

Structures are written as SMILES. Activity calls are given as the source filed them. The rule behind the calls is not given here.

One may read the IC50 as the concentration needed to halve the response being measured. Turning to `COc1ccc(CNc2nc(N(CCO)CCO)nc3c(NCc4ccc(OC)cc4)nc(N(CCO)CCO)nc23)cc1`, the inhibition result (in the experiment filed under Homo sapiens [1]; in experiment [3]) was “Active” in each case. Further, the IC50 in experiment [2] came out at 210 nM. Moreover, the inhibition entry in the experiment listed under Homo sapiens [4] is “inactive”. Also, in experiment [5], the Activity is 1.185.

Take `OCCN(CCO)c1nc(N2CCCCC2)c2nc(N(CCO)CCO)nc(N3CCCCC3)c2n1` [DIPYRIDAMOLE]: the inhibition result in the experiment filed under Homo sapiens [1] and in the experiment listed under Homo sapiens [7] was “Active” each time. In addition, in experiment [6], the half-maximal inhibitory concentration (IC50) was determined as 780 nM. In the experiment listed under Homo sapiens [4], the inhibition entry is “inactive”. Also, in experiment [5], the Activity was 1.472.
